Screens from PubChem BioAssay.
The list is not random: actives were taken first. Their share in the collection is about 3.5%.
RGS4 block: human RGS4 inhibition; 310,000 compounds, 0.45% hits; B-score at 10 µM; AID 463165; HEK293 M3R/RGS4 inducible, Fluo-4 calcium flux; stronger effect = higher value; triggered by carbachol at its EC20;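 active = B-score, a plate-corrected calcium signal, over three deviations above library mean, with baseline fluorescence within five deviations of library mean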;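 note: RGS4 expression induced by doxycycline in cells with stable M3 receptor; B-score is computed from the integrated fluorescence ratio over baseline after carbachol; higher B-score means a larger calcium signal and so more RGS4 inhibition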
Target sequence (P49798 whole entry, looked up): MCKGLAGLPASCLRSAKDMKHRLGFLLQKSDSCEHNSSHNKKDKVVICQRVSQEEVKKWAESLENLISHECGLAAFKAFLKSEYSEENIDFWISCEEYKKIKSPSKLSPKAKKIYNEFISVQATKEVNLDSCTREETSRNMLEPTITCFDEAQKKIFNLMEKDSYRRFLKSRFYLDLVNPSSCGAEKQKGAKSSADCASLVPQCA
RGS4 pot: potentiators or activators of RGS4. HEK293 M3R/inducible RGS4, carbachol calcium flux Fluo4; stronger effect = lower value. B-score at 10 µM. 310,000 compounds, 0.92% hits. AID 463111;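 active = B-score of the integrated calcium signal more than 4 SD below the library mean, with starting fluorescence not abnormally high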;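 note: negative B-score means reduced calcium response which marks RGS4 activation or potentiation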
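Also added: carbachol at ECmax as muscarinic agonist stimulus; Assay system: HEK293 cells with stable M3R and inducible RGS4; Timing: overnight RGS4 induction, 30 min dye load 37 °C, 20 min compound RT; Measured by: Fluo4-AM (2 µM) calcium-flux fluorescence, kinetic read.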
MrgX1 ag: human MrgX1 receptor agonism, primary screen; Q96LB2; MrgX1-HEK293 cells, Fluo-4 calcium fluorescence, agonist mode; stronger effect = higher value; B-score at 10 µM; 310,000 compounds, 0.44% hits; AID 588627;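 active = calcium response B-score plate-corrected fluorescence ratio at least 3 library SD, with starting fluorescence B-score inside 5 SD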
Target sequence (Q96LB2 whole entry, looked up): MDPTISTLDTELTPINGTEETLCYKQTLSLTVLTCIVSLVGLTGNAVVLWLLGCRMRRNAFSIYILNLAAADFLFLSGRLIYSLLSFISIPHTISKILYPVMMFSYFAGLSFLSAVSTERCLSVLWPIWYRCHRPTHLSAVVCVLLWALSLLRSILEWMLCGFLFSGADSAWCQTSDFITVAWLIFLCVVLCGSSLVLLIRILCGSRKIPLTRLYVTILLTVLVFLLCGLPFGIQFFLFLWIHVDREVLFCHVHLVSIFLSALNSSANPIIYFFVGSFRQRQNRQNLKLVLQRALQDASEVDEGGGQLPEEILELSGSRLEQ
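Test system: HEK293 cells stably expressing human MrgX1 receptor; Input: fifteen thousand cells per well; Dosing: compound delivered in addition one of three; Schedule: overnight seeding, then 1 h dark dye loading; Technique: Fluo-4 NW calcium fluorescence; Measure: B-scored fluorescence response ratio; Controls: positive and negative controls per plate.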
MrgX1 PAM: allosterically activates human MrgX1 receptor signaling; AID 588675; 310,000 compounds, 0.63% hits; MrgX1-HEK293, Fluo-4 calcium flux, FDSS; stronger effect = higher value; B-score at 10 µM; Q96LB2;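 active = plate-corrected calcium response at least 3 library SD above typical, normal starting fluorescence, not activating the receptor alone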;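 note: compound read alongside a low EC10 to EC30 dose of BAM8-22 agonist; peak minus trough fluorescence over baseline measured at the second addition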
MrgX1 antag: human MrgX1 receptor antagonism, primary screen; Q96LB2; MRGX1-HEK293 calcium flux, Fluo-4, BAM8-22 antagonism; stronger effect = lower value; B-score at 10 µM; 310,000 compounds, 1.3% hits; AID 588676;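 active = calcium-response B-score plate-corrected more than 3 library SD below zero, starting fluorescence within 5 deviations, no agonist response on first addition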;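 note: peak minus trough fluorescence over baseline after final BAM8-22 challenge near maximal dose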
MrgX1 ag confirm: human MrgX1 agonism, re-confirmation screen; shares compounds with MrgX1 ag; MrgX1-HEK293, Fluo-4 calcium fluorescence, FDSS; activation, % at 10 µM; 600 compounds, 78% hits; AID 602412;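 active = calcium signal rise, corrected for plate position, at least 3 library SD high, with starting brightness within 5 such deviations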
HEK293 Ca flux: counter-screen for MrgX1 antagonists: effect in parental HEK293 cells; shares compounds with MrgX1 antag; Fluo-4 calcium fluorescence, FDSS; fluorescence ratio F(max-min)/F0 at 10 µM; 4,000 compounds, 2% hits; AID 624111;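 active = duplicate-averaged calcium fluorescence ratio at least three times the standard deviation of buffer wells, a nonspecific response in parental cells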
HEK293 Ca counter: counter-screen for MrgX1 allosteric activators: effect in parental HEK293 cells | fluorescence ratio F(max-min)/F0 at 10 µM | parental HEK293 calcium flux, Fluo-4 fluorescence ratio; stronger effect = higher value | 4,000 compounds, 0.4% hits | shares compounds with MrgX1 antag;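 active = calcium fluorescence ratio, averaged over duplicates, at least 3 SD of the buffer-well ratio, meaning a nonspecific response in receptor-free cells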;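 note: untransfected parental HEK293 lacking MrgX1 used as counterscreen for MrgX1 allosteric activators; fluorescence change taken during the second addition on a kinetic imager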
HEK293 Ca cntr2: activity in parental HEK293 cells lacking MrgX1 receptor. shares compounds with MrgX1 antag. Fluo-4 calcium fluorescence (FDSS); stronger effect = higher value. fluorescence ratio F(max-min)/F0 at 10 µM. 4,000 compounds, 8.7% hits. AID 624115;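 active = calcium fluorescence ratio at least three times the spread of buffer wells, meaning a non-specific response in parental cells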
Numbers without * were called inactive; i = inactive; nt = not tested or not shown.

SMILES	RGS4 block	RGS4 pot	MrgX1 ag	MrgX1 PAM	MrgX1 antag	MrgX1 ag confirm	HEK293 Ca flux	HEK293 Ca counter	HEK293 Ca cntr2
Cc1[nH]nc2c1C(c1ccc(-c3ccc(Cl)cc3)o1)C(C#N)=C(N)O2 (centres undefined)	i	i	33.8*	i	i	i	i	i	i
c1ccc2c(c1)CNc1ccccc1C2	i	i	30.5*	i	i	224.2%*	i	i	i
Cc1[nH]c2ccccc2c1-c1nc(N)sc1C	i	i	37.8*	i	i	i	i	i	i
C=C1CCN([C@H](C(=O)OCc2ccc(C)cc2)C(C)C)S(=O)(=O)c2ccccc21	nt	nt	i	i	i	nt	nt	nt	nt
COc1ccc(CCNC2CC(=O)N(C3CCCCC3)C2=O)cc1OC (centres undefined)	i	i	i	i	i	nt	nt	nt	nt
CCCCS(=O)(=O)Nc1ccc2c(c1)ncn2C1CCCCC1	i	i	34.9*	i	i	213.6%*	i	i	50.8*
CCOC(=O)c1ccc(NC(=S)NCCc2ccc(OC)c(OC)c2)cc1	i	i	36.2*	i	i	i	i	i	i
Nc1ncnc2c1ncn2C1OC(C(=O)NC2CC2)C(O)C1O (centres undefined)	nt	nt	30.1*	i	i	100.1%*	i	i	i
CCOC(=O)c1ccc(N2C(=O)C3C(C2=O)C(C(=O)c2ccc(Cl)cc2)N2CCCC32)cc1 (centres undefined)	i	i	43.1*	i	i	i	i	i	52.3*
Cc1ccnc(NC(=O)Cn2cc([N+](=O)[O-])cn2)c1	i	i	i	i	i	nt	nt	nt	nt
Cn1c(SCC(=O)Nc2ccc3[nH]c(=O)[nH]c3c2)nnc1-c1ccccc1	i	i	i	i	i	nt	nt	nt	nt
O=C(N/N=C/c1cccc([N+](=O)[O-])c1O)C(O)(c1ccccc1)c1ccccc1	i	i	65.6*	i	i	115.7%*	i	i	i
COc1ccc(-n2c3c(c(=O)[nH]c2=O)C(NC(=O)c2ccncc2)(C(F)(F)F)C(=O)N3)cc1 (centres undefined)	i	i	i	i	i	nt	nt	nt	nt
COc1ccc(CCNC(=S)NNC(=O)c2c(Br)c(C)nn2C)cc1OC	i	i	i	i	i	nt	nt	nt	nt
N=C(N)SCc1ccc(Cl)cc1Cl	i	i	38.8*	i	i	219.0%*	i	i	i
CS(=O)(=O)c1nc(-c2ccccc2)cc(C(F)(F)F)n1	i	i	37.6*	i	i	183.6%*	i	i	i
CN(Cc1cccnc1)C(=O)CNC(=O)COc1ccccc1	i	i	i	i	i	nt	nt	nt	nt
CCCCCCCC1CC(CSC(=N)N)OC1=O (centres undefined)	i	i	41*	i	i	164.1%*	i	i	i
CC#CCN(CC#CC)S(=O)(=O)c1ccc(-n2cnnn2)c(OC)c1	i	i	i	i	i	nt	nt	nt	nt
O=C(Nc1ccc2oc(-c3ccccc3Cl)nc2c1)c1ncn[nH]1	i	i	55.1*	i	i	i	i	i	i
O=C(COc1ccc(Cl)cc1)N(Cc1ccc(F)cc1)C1CCS(=O)(=O)C1 (centres undefined)	i	i	i	i	i	nt	nt	nt	nt
COC(=O)c1c(NC(=O)CN2C(=O)NC3(CCc4ccccc4C3)C2=O)sc2c1CCCCC2 (centres undefined)	i	i	29.1*	i	i	224.9%*	i	i	75.2*
CCOC(=O)c1c(NC(C)=O)sc2c(OC)c(Br)ccc12	i	i	i	i	i	nt	nt	nt	nt
O=c1c2ccccc2nc(/C=C/c2ccc(O)cc2)n1CCc1ccccc1	i	i	i	i	i	nt	nt	nt	nt
O=C(Nc1nnc(-c2ccccn2)o1)c1cccc(Br)c1	i	i	29.4*	i	i	111.4%*	i	i	i
SMILES	RGS4 block	RGS4 pot	MrgX1 ag	MrgX1 PAM	MrgX1 antag	MrgX1 ag confirm	HEK293 Ca flux	HEK293 Ca counter	HEK293 Ca cntr2
CCOCCCN(C(=O)c1snc(C(N)=O)c1N)C(C(=O)NCCC(C)C)c1ccc(Cl)cc1 (centres undefined)	i	i	i	i	i	nt	nt	nt	nt
CC1CN(C(=O)Nc2ccc3snnc3c2)c2ccccc21 (centres undefined)	i	i	i	i	i	nt	nt	nt	nt
CCOC(=O)C1=C(CS(=O)(=O)c2ccc(Cl)cc2)NC(=O)NC1c1ccc(O)c(OC)c1 (centres undefined)	i	i	i	i	i	nt	nt	nt	nt
COCC(C)NC(=O)C(C)Oc1ccccc1 (centres undefined)	i	i	i	i	i	nt	nt	nt	nt
COCCN(C(=O)c1cccc(-n2cnnn2)c1)c1c(N)n(CC(C)C)c(=O)[nH]c1=O	i	i	i	i	i	nt	nt	nt	nt
COc1cc2ncnc(NCc3ccc(Cl)cc3)c2cc1OC	i	i	32.7*	i	i	136.3%*	i	i	i
CCOc1ccc(C(C)=O)cc1CSC(=N)N	i	i	29.6*	i	i	163.8%*	i	i	i
CC(Oc1ccccc1)C(=O)Nc1nnc(S(=O)(=O)N(C)c2ccccc2)s1 (centres undefined)	i	i	29*	i	i	95.2%*	i	i	45.8*
Cc1ccc(-n2nc(C)c3c2OC(N)=C(C#N)C3c2ccccc2F)cc1 (centres undefined)	i	i	26.5*	i	i	163.0%*	i	i	i
Cc1ccc(-c2ccc(C3C(C#N)=C(N)Oc4n[nH]c(C)c43)o2)cc1 (centres undefined)	i	i	36.8*	i	i	128.9%*	i	i	i
COC(=O)c1sc(NC(=O)c2ccc(C)o2)nc1C	i	i	i	i	i	nt	nt	nt	nt
CCc1cccc(CC)c1NC(=O)/C(C#N)=C/c1ccccc1C(F)(F)F	i	i	i	i	i	nt	nt	nt	nt
CCn1nc(C)c(CNC(=O)C2CCC(=O)N(CCc3ccc(OC)cc3)C2)c1C (centres undefined)	i	i	i	i	i	nt	nt	nt	nt
COC(=O)CC1=C(C(=O)OC)C(c2ccc3c(c2Cl)OCO3)C(C#N)=C(N)O1 (centres undefined)	i	i	40.7*	i	i	171.9%*	i	i	i
O=c1c2ccccc2ncn1CCCCOc1ccc(Br)cc1	i	i	i	i	i	nt	nt	nt	nt
